Like-named read-outs stand apart in the source and are kept apart here.
Key:
ZIKV [1] = experiment: Plaque forming assay; type: cell-based, Zika virus
Method in brief: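 Supernatants from ZIKV-infected, compound-treated cultures were put on overnight Vero monolayers (2 × 10^5 cells/well) for 2 h at 37 °C. Inoculum replaced with plaque medium containing 1% methylcellulose. After 7 days, cells fixed and stained with 4% formaldehyde and 0.5% crystal violet.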

ZIKV [2] = experiment: ZIKV strand specific RNA by qRT-PCR; type: cell-based; settings: Zika virus, Vero
ZIKV [3] = experiment: Viral protein by western blotting and immunofluorescence in Vero cells; type: cell-based, Zika virus
Method in brief: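 Vero cells infected with ZIKV at MOI 0.1 and treated with test compound or DMSO. At 48 hpi: fixed in 4% paraformaldehyde (15 min), permeabilized with 0.2% Triton X-100 (5 min), blocked in 5% BSA (30 min). Stained overnight at 4 °C with pan-flavivirus envelope mAb 4G2, then fluorescent secondary for 30 min at RT. Nuclei stained with DAPI; imaged by confocal microscopy.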

ZIKV [4] = experiment: Anti-ZIKV assay; type: cell-based, Zika virus; settings: for EC50: Zika virus
Method in brief: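 Cells seeded at 2 × 10^5/well and pretreated 2 h with serial dilutions of test compound (DMSO stock diluted in medium). Infected with ZIKV (Asian strain KU963796) at MOI 0.1 for 2 h, then incubated to 48 hpi at 37 °C, 5% CO2 in DMEM. Cellular vRNA measured by SYBR Green qRT-PCR using the 2^-ΔΔCT method normalized to GAPDH. EC50 is the concentration reducing viral yield by 50%.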

ZIKV [5] = experiment: Lethal ZIKV challenge in AG6 mice; type: in vivo
Method in brief: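 AG6 mice aged 4–5 weeks (13–15 g, n = 6/group) were infected with 3.3 × 10^6 PFU ZIKV via footpad. Dosed intragastrically at 1, 5 or 10 mg/kg (DMSO stock in 0.5% carboxymethyl cellulose) or vehicle for 14 days. Survival and body weight tracked to 14 dpi. Retro-orbital blood at 1, 3, 7 dpi: vRNA copies by qRT-PCR against a standard curve. Brain/liver vRNA by RT-qPCR; H&E histology. One-way ANOVA with Dunnett's test.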

Cytotoxicity measurement [6] = type: cell-based; settings: African green monkey, Vero cells
Method in brief: (§1)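 Cells seeded at 6 × 10^3/well and exposed to a range of test compound concentrations (DMSO stock diluted in medium) for 48 h; controls received equal-volume DMSO. 10% CCK8 reagent added for 1 h, then absorbance read at 450 nm. CC50 taken as the concentration lowering viability by 50%.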

Cytotoxicity measurement [7] = type: cell-based; settings: human, A549 cells
Method in brief: as §1

ZIKV [8] = experiment: Time-of-removal assay; type: cell-based, Zika virus
Method in brief: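 ZIKV-infected Vero cells received 1 μM test compound or DMSO at 6 hpi, with vRNA sampled every 3 h up to 24 hpi. Alternatively, treatment started at 24 hpi, with sampling every 6 h for a further 12 h. vRNA by SYBR Green qRT-PCR normalized to GAPDH. E and NS5 protein by western blot of cell lysates (SDS-PAGE, PVDF, overnight primary antibody at 4 °C, ECL), with GAPDH detected.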

ZIKV NS5 RdRp = ZIKV NS5 RdRp (Zika virus, UniProt A0A024B7W1); experiment: In vitro RNA polymerase assay; type: biochemical; settings: recombinant ZIKV NS5, serial dilutions
Chain of ZIKV NS5 RdRp (A0A024B7W1 2521-3423 limits assumed): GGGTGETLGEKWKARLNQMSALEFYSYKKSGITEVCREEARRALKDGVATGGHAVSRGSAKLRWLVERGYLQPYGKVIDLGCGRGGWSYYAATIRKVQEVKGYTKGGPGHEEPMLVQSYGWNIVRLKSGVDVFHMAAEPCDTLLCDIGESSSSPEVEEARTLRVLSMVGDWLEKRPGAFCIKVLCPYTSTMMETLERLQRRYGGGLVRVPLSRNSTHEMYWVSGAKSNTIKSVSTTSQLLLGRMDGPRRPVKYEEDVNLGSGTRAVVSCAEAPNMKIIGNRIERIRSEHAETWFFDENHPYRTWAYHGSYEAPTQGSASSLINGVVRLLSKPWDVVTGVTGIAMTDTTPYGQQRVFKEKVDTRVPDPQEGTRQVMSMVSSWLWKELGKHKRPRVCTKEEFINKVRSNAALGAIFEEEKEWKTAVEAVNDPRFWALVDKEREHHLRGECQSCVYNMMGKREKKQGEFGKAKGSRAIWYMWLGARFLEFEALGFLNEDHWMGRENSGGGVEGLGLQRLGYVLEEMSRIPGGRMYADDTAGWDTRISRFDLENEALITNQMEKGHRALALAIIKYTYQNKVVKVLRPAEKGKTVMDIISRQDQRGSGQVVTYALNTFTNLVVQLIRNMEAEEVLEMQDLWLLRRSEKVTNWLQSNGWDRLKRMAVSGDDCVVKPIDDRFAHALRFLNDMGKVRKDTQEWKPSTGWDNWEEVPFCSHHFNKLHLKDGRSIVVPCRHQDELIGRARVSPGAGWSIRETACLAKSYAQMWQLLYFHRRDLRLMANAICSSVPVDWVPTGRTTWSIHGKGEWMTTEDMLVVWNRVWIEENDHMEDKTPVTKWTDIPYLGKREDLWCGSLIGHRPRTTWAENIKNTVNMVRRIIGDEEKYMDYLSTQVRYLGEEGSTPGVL

ZIKV [9] = experiment: Time-of-addition assay; type: cell-based, Zika virus; settings: 1 μM, added between -2 and 10 hpi, Vero cells, read at 48 hpi
Cytotoxicity measurement [10] = type: cell-based; settings: human, Huh7 cells
Method in brief: as §1

ZIKV [11] = settings: ref Adcock et al., 2017; cited from earlier work
[12] = 1 μM added at 6 hpi, after 24 h of viral infection, western blot intensity

For O[C@H]1[C@H]2c3cc4c(cc3CN3CCC(=C[C@@H]1O)[C@H]23)OCO4 [Lycorine], the “Inhibition of plaque formation” value (ZIKV [1]; 0.5 μM) was “partially”, the “Inhibition of plaque formation” value (ZIKV [1]; 5 μM) was “completely” and the inhibition at 1 µM (ZIKV [2]; read-out: Inhibition of negative-sense vRNA synthesis) was roughly 95%. For the same compound, the inhibition at 1 µM (ZIKV [2]; read-out: Inhibition of positive-sense vRNA synthesis) was roughly 93%, the “ZIKV protein (western blotting)” value (ZIKV [3]; 0.01 to 10 μM) was “dose-dependent reduction in the ZIKV protein” and the “ZIKV envelope biosynthesis (immunofluorescence)” value (ZIKV [3]; 48 hpi) was “significantly reduced”. The “SI (selectivity index)” value (ZIKV [4]; A549 cells) was 19.5, the “SI (selectivity index)” value (ZIKV [4]; Huh7 cells) was 20 and the “SI (selectivity index)” value (ZIKV [4]; Vero cells) was 54. The EC50 (ZIKV [4]; A549) was 0.22 µM, the EC50 (ZIKV [4]; Huh-7) was 0.22 µM and the EC50 (ZIKV [4]; Vero) was 0.39 µM. For the same compound, the “Brain histopathology (H&E)” value (ZIKV [5]; 1 mg/kg) was “brain tissue lesions were similar to those in the ZIKV group”, the “Liver histopathology (H&E)” value (ZIKV [5]; 1 mg/kg) was “inflammatory response of the cells was obvious” and the “Reduction of vRNA of brain tissue” value (ZIKV [5]; 1 mg/kg) was “not significant difference”. The “Reduction of vRNA of liver” value (ZIKV [5]; 1 mg/kg) was “not significant difference”, the Survival rate (ZIKV [5]; 1 mg/kg intragastric, 14 days) was 33% and the “Brain histopathology (H&E)” value (ZIKV [5]; 5 mg/kg) was “significantly reduced the ZIKV-induced inflammatory response”. For the same compound, the “Reduction of vRNA of brain tissue” value (ZIKV [5]; 5 mg/kg) was “about one order of magnitude”, the “Reduction of vRNA of liver” value (ZIKV [5]; 5 mg/kg) was “about one and half order of magnitude, respectively” and the Survival rate (ZIKV [5]; 5 mg/kg intragastric, 14 days) was 66%. The “Brain histopathology (H&E)” value (ZIKV [5]; 10 mg/kg) was “significantly reduced the ZIKV-induced inflammatory response”, the “Reduction of vRNA of brain tissue” value (ZIKV [5]; 10 mg/kg) was “about three orders of magnitude” and the “Survival (protection against ZIKV infection-induced death)” value (ZIKV [5]; 10 mg/kg intragastric, 14 days, ZIKV group 100% mortality) was 83%. For the same compound, the “Liver histopathology (H&E)” value (ZIKV [5]; 10 mg/kg, compared to 5 mg/kg group) was “significantly reduced liver damage”, the “vRNA levels in blood versus ZIKV group” value (ZIKV [5]; 1, 3 and 7 dpi) was “one order of magnitude lower” and the Body weight changes (ZIKV [5]; weight loss from 5 dpi, 0 to 14 dpi) was “recovered until 9 or 10 dpi”. For the same compound, the CC50 at 48 h (Cytotoxicity measurement [6]) was 21 µM, the CC50 at 48 h (Cytotoxicity measurement [7]) was 4.29 µM and the vRNA synthesis (ZIKV [8]; 1 μM added at 6 hpi, Vero cells, monitored up to 24 hpi) was “fully abrogated vRNA synthesis”. The NS5 protein reduction (ZIKV [8]; [12]) was 89%, the “Virus E protein reduction” value (ZIKV [8]; [12]) was 52% and the “Viral E and NS5 protein reduction” value (ZIKV [8]; 1 μM added at 24 hpi) was “no significant difference”. The vRNA (ZIKV [8]; 1 μM added at 24 hpi, monitored for additional 12 h) was “no effect on vRNA”, the RdRp activity (ZIKV NS5 RdRp) was “directly inhibited RdRp activity in a dose-dependent manner” and the “vRNA and viral progeny particle load, time-of-addition” value (ZIKV [9]) was “strongest ability to decrease the vRNA and viral progeny particle load”. The CC50 at 48 h (Cytotoxicity measurement [10]) was 4.4 µM.
In the case of Cc1c(-c2ccc(-c3ccccc3F)cc2)nc2ccc(F)cc2c1C(=O)O [Brequinar, reference compound], the EC50 (ZIKV [11]) is listed as 0.08 µM, the “SI (selectivity index)” value (ZIKV [4]; A549 cells) is listed as greater than 1086 and the “SI (selectivity index)” value (ZIKV [4]; Huh7 cells) is listed as greater than 8333. The “SI (selectivity index)” value (ZIKV [4]; Vero cells) was greater than 2272, the EC50 (ZIKV [4]; A549) was 0.046 µM and the EC50 (ZIKV [4]; Huh-7) was 0.006 µM. It also gave an EC50 (ZIKV [4]; Vero) of 0.022 µM, a CC50 at 48 h (Cytotoxicity measurement [6]) greater than 50 µM and a CC50 at 48 h (Cytotoxicity measurement [7]) greater than 50 µM. For the same compound, the CC50 at 48 h (Cytotoxicity measurement [10]) was greater than 50 µM.

— publication PMC7194111 (Virology, 2020)
